FGF22 binding: shifts melting point of recombinant human FGF22. activity (Tm shift, normalised), % at 9.99 µM. Q9HCT0. 1.5% of 340,000 active. recombinant FGF22 thermal shift, SYPRO orange fluorescence; percent of sucrose octasulfate shift, DMSO zero;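 active = mean Tm shift, scaled 0 neutral to 100 positive control, at about 1.3% or above, every replicate too, limit read from the data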
Target sequence (Q9HCT0 whole entry, looked up): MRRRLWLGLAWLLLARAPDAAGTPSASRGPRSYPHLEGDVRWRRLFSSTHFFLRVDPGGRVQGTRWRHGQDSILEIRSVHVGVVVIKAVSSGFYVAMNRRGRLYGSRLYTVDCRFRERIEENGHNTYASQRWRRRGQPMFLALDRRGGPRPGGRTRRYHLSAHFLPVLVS
ERAP1 HTS inh: blocks human ERAP1 aminopeptidase activity | Q9NZ08 | recombinant ERAP1, Leu-AMC fluorescence, 60 min | inhibition, % at 10.7 µM | 0.15% of 340,000 active | AID 652197;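 active = mean replicate inhibition of at least 30%, or all replicates individually reaching that 30% level; inactive = mean below 30% and not every replicate reaching it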
PGC1a acetyl inh: lowers PGC1a acetylation signal in U2OS cells; AlphaScreen anti-acetyl-lysine; with virally co-expressed GCN5 acetyltransferase; inhibition, % at 15.6 µM; 0.17% of 350,000 active; AID 651687;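 active = every replicate shows inhibition of at least 40%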
Cneo AK release: causes C. neoformans cell lysis. lysis activity, % at 15 µM. AID 651654. adenylate kinase release luminescence, 4 h; normalised: neutral wells 0, clomiphene wells 100. 0.2% of 360,000 active;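 active = mean lysis activity across replicates of at least 80%, whatever share of replicates individually reach that level; inactive = mean lysis activity below 80%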
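Material: C. neoformans cells | Amount: Yeast cell density of 5 × 10^6 cells/mL | Medium: Fresh YPD growth medium | Dosing: Single dose | Times: Static 4 h at 37 °C with compound, 1 h detection | Detection: AK luminescence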
Ecoli rRNA inh: inhibits bacterial ribosomal RNA function over humanized ribosomes | E. coli WT GFP vs humanized-ribosome RFP mutants, fluorescence, 24 h; stronger effect = lower value; DMSO median 0, no signal -100 | GFP signal change (wild-type ribosome), % (test concentration not listed) | 1.6% of 350,000 active | AID 720706;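 active = significant combined selectivity score with lowered wild-type GFP, culture density cut under 30%, mutant RFP and density less affected; inactive = any of these conditions unmet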
Env fusion inh: HIV envelope-mediated fusion inhibition. HeLa-JRFL Env/CEM21 cell fusion, luciferase. inhibition, % at 12.3 µM. 1.1% of 360,000 active. AID 651610;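 active = mean replicate inhibition score of at least 50 and every replicate individually at or above 50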
A number is an active result; 0 = inactive; ? = inconclusive; - = not tested or not shown; [ ] = dose if it differs, or a comment. Shown are actives, neighbours in structure and some others; about 3.5% of the full set was active somewhere.

SMILES	FGF22 binding	ERAP1 HTS inh	PGC1a acetyl inh	Cneo AK release	Ecoli rRNA inh	Env fusion inh
CC[C@]1(C(=O)OC)[C@H]2C(=O)N(Cc3ccccc3)C(=O)[C@H]2[C@H]2CN=C(SCC(=O)c3ccccc3)N21	0	0	0	0	0	72
COc1ccc(S(=O)(=O)Nc2ccc3c(c2)C(=O)N([C@H](C)CO)C[C@@H](C)[C@@H](CN(C)Cc2ccc(C(F)(F)F)cc2)OCCCC[C@H](C)O3)cc1	0	0	0	0	0	73.9[16.7 µM]
CN(C)/C=N/S(=O)(=O)c1ccc(Cl)cc1	43.0	0	0	0	0	0
O=C(Nc1c(Cl)ccc2nsnc12)c1ccco1	44	0	0	0	0	0
COc1cccc2c1C(=O)c1c(O)c3c(c(O)c1C2=O)C[C@@](O)(C(=O)CO)C[C@@H]3O[C@H]1C[C@H](N)[C@@H](O)[C@H](C)O1	-	-	0	0	-	-
CCCCNC(=O)O[C@@H]1C[C@H]2CCCC(=O)N3CC[C@@H](C1)[C@@H]23	0	0	0	0	0	0
COc1ccc(C#Cc2ccc([C@H]3[C@@H](CO)N4CCCCN(C(=O)Nc5ccc(F)cc5)C[C@H]34)cc2)cc1	0	0	0	0	0	-
Cc1ccc(NC(=O)c2ccc(Br)o2)cc1S(=O)(=O)N(C)C	43	0	0	-	-21	0
CC1CCN(CCCNC(=O)c2ccc3c(Cl)c4c(nc3c2)CCCC4)CC1	0	0	0	-	0	57
Cc1c(Cc2ccccc2)sc(NC(=O)c2ccco2)c1C(N)=O	-	-	0	0	-	-
CNc1ccc(C2(O)C(=O)c3ccccc3C2=O)cc1	43	0	-	0	-	0
Cc1ccc(CNC(=O)Cn2ncn3cccc3c2=O)cc1	0	0	0	0	0	0
O=C(NC1CCCCC1)c1cccc2c1C(=O)c1ccc(N3CCCC3)cc1S2(=O)=O	0	0	0	0	0	0
O=C(NC(=S)Nc1ccc(O)cc1)c1ccccc1Cl	0	0	0	0	0	0
CCc1ccc(C(C(=O)NC2CCCC2)N(C(=O)/C=C/C(=O)Nc2cc(C)on2)c2ccccc2C)cc1 (stereo unspecified)	-	-	-	-	-	77.1
Cc1c(C(=O)OCC(=O)NCc2ccco2)cccc1[N+](=O)[O-]	0	0	0	0	0	0
C[C@H]1CCCCO[C@@H](CN(C)Cc2ccc(C(F)(F)F)cc2)[C@@H](C)CN([C@@H](C)CO)C(=O)c2cc(NC(=O)Nc3ccc(C(F)(F)F)cc3)ccc2O1	0	-	0	0	0	82[16.7 µM]
COc1ccc(CCCc2nnc(SCc3nc4ccccc4c(=O)[nH]3)n2C)cc1C	42.9	0	0	0	0	0
c1csc(CNc2ncnc3ccc(-c4ccoc4)cc23)c1	0	0	50.4	0	0	?
CCOC(=O)C(CC)Sc1ccc2nnc(CCNS(=O)(=O)c3ccccc3)n2n1 (stereo unspecified)	44	0	0	-	0	0
O=C(CNc1ccc(Br)cc1)c1ccc(O)cc1	0	0	0	-	-45	0
CC(=O)Nc1cccc2c1Cc1cc([N+](=O)[O-])ccc1-2	0	0	0	-	-19.1	0
Cc1ccc(NC(=O)c2ccc(OC(F)(F)F)cc2)cc1S(=O)(=O)N(C)C	-	-	-	-	-	62
COc1ccc(O)c(CN2CCCC(N3CCN(c4ccc(F)cc4)CC3)C2)c1 (stereo unspecified)	0	0	0	0	0	0
Cc1nc(SCC(=O)N(C)C2CCCCC2)[nH]c(=O)c1Cc1ccccc1	-	0	0	0	-26	-
SMILES	FGF22 binding	ERAP1 HTS inh	PGC1a acetyl inh	Cneo AK release	Ecoli rRNA inh	Env fusion inh
O=C(NC1CCCCC1)C(c1ccc(Cl)cc1)N(C(=O)c1cnccn1)c1ccc2c(c1)OCO2 (stereo unspecified)	-	-	-	-	-	83
COC(=O)Cn1cnc2sc3c(c2c1=O)CCCC3	42.9	0	0	0	0	0
CCCC(=O)Nc1ccc2c(c1)OC[C@H](C)N(Cc1ccccn1)C[C@H](C)[C@H](OC)CN(C)C2=O	0	0	0	112.7	0	0
COc1ccc(S(=O)(=O)N2CCOCC2)cc1NC(=O)CSc1n[nH]c(=O)n1C1CC1	0	0	0	0	0	0
COc1cc(/C=C/C(=O)OCC(=O)NC(=O)NC(C)(C)C)ccc1O	0	-	0	0	0	0
CCOC(=O)C1(CCc2ccccc2)CCN(C(=O)CCc2cnccn2)CC1	0	0	0	0	0	0
O=C(O)c1cc(-c2ccc3c(c2)OCO3)nc2ccc(Cl)cc12	0	0	0	0	0	0
COC(=O)[C@@]12CCCCN1[C@H](c1ccc(-c3cccc(Cl)c3)cc1)[C@H]1C(=O)N(C)C(=O)[C@H]12	0	0	0	0	0	0
O=C(COC(=O)C1CC(=O)N(Cc2ccccc2)C1)Nc1ccc([N+](=O)[O-])cc1Br (stereo unspecified)	43	0	0	0	0	0
O=C(NNc1nc2ccccc2s1)c1ccccc1F	0	0	0	0	-41.3	-
C[C@H](CO)N1C[C@H](C)[C@H](CN(C)Cc2cccc(F)c2)OCc2ccccc2-c2c(n(C)c3ccccc23)C1=O	0	-	0	-	0	-
CO[C@H]1CN(C)C(=O)c2cc(NC(=O)Nc3ccc(Cl)c(Cl)c3)ccc2OC[C@@H](C)NC[C@@H]1C	-	-	0	-	0	0
C[C@@H]1CN([C@@H](C)CO)C(=O)c2cc(C3=CCCC3)cnc2O[C@H]1CN(C)C(=O)c1ccccc1	0	0	0	0	-	0
